Measurements reported in ChEMBL document CHEMBL1148329, “Synthesis and structure-activity studies on N-[5-(1H-imidazol-4-yl)-5,6,7,8-tetrahydro-1-naphthalenyl]methanesulfonamide, an imidazole-containing alpha(1A)-adrenoceptor agonist” (J Med Chem, 2004).

Key:
Canis familiaris [1] = assay: Uroselectivity was determined by measuring effective dose required for 5 mmHg increase of intraurethral pressure (IUP) in vivo in dog; assay type: functional, Canis lupus familiaris
Method in brief: (§1)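 Dog model recording intraurethral pressure (IUP) and mean arterial pressure (MAP) simultaneously. Increasing iv doses given, maximal effect of each dose taken. Doses giving a 5 mmHg rise in IUP (ED Δ5) or 20 mmHg rise in MAP (ED Δ20) were calculated, in nmol/kg ± SEM, n ≥ 4 (2 or 3 where footnoted).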

[2] = biological target: T1, Alpha-1A adrenergic receptor (Rattus norvegicus, UniProt P43140); assay: In vitro binding affinity towards alpha-1A adrenergic receptor of rat submaxillary gland in radioligand binding assay
T1 sequence (P43140 whole entry): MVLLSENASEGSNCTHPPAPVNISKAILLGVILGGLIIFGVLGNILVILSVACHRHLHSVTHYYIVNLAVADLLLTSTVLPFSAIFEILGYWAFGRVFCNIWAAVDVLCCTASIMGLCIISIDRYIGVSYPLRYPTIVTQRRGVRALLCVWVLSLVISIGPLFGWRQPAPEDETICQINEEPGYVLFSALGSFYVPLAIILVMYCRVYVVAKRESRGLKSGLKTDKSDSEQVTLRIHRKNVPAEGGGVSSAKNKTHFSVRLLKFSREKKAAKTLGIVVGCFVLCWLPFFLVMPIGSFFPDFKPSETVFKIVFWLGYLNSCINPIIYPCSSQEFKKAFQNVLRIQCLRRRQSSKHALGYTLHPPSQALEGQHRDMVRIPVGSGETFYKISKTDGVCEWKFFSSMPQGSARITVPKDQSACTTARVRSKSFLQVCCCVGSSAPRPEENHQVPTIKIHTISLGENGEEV
Method in brief: (§2)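 Radioligand binding at α1 subtypes: α1A from rat submaxillary gland, α1B hamster clone, α1D rat clone. Run essentially per an earlier method.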

[3] = biological target: T2, Alpha-1B adrenergic receptor (Mesocricetus auratus, UniProt P18841); assay: In vitro binding affinity towards alpha-1B adrenergic receptor of hamster clone in radioligand binding assay; assay type: single protein; method in brief: as §2
T2 sequence (P18841 whole entry): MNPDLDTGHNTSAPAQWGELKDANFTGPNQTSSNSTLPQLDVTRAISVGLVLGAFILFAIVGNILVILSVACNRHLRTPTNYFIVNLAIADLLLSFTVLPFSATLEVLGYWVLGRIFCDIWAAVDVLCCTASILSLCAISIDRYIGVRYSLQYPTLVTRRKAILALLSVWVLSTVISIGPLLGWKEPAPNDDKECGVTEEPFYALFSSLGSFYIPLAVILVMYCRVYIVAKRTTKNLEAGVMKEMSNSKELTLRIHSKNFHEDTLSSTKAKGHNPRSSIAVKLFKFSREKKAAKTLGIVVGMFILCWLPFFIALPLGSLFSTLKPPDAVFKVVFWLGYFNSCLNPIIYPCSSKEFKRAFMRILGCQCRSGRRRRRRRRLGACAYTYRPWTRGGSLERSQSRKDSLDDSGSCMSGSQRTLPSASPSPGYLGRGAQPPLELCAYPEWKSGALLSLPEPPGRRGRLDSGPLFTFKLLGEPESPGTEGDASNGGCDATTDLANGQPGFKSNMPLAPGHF

[4] = biological target: Alpha adrenergic receptor 1A and 1D (Rattus norvegicus) (UniProt P23944+P43140); assay: Selectivity is ratio of pKi (binding affinity) of Alpha-1D to that of alpha1A; assay type: protein assay
Canis familiaris [5] = species: Canis familiaris; assay: Ratio of MAP ED delta20 to that of IUP ED delta5
[6] = biological target: Alpha adrenergic receptor 1A and 1B (Rattus norvegicus) (UniProt P15823+P43140); assay: Selectivity is ratio of pKi (binding affinity) of alpha-1B receptor to that of alpha-1A receptor.; assay type: protein assay
[7] = biological target: T3, Alpha-1A adrenergic receptor (Oryctolagus cuniculus) (UniProt O02824); assay: Efficacy relative to phenylephrine (PE) to constrict tissue containing the alpha-1A adrenergic receptor in rabbit urethra; assay type: functional, tissue-based
T3 sequence (whole entry): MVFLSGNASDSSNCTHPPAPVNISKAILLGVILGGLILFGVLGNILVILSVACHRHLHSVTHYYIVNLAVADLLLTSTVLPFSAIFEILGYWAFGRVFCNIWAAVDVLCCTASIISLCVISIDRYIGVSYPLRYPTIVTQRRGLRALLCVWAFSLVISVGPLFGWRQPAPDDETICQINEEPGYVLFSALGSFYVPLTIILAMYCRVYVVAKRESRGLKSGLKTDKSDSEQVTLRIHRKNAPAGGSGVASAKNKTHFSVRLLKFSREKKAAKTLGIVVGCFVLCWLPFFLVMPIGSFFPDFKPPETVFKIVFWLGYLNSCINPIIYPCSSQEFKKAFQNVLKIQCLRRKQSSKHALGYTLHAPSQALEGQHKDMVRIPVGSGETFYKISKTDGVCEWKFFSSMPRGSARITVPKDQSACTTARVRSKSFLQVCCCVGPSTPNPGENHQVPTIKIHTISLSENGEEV
Method in brief: (§3)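 α1-agonist dose–response curves in isolated tissue: rabbit urethra (α1A), rat spleen (α1B), rat aorta (α1D). Agonist potency and efficacy read from the concentration–response curves.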

[8] = biological target: T3, Alpha-1A adrenergic receptor (Oryctolagus cuniculus); assay: Functional agonism of the compounds to constrict tissue containing the alpha-1A adrenergic receptor in rabbit urethra; assay type: tissue-based; method in brief: as §3
[9] = biological target: T4, Alpha-1D adrenergic receptor (Rattus norvegicus, UniProt P23944); assay: In vitro binding affinity towards alpha-1D adrenergic receptor of rat clone in radioligand binding assay; method in brief: as §2
T4 sequence (P23944 whole entry): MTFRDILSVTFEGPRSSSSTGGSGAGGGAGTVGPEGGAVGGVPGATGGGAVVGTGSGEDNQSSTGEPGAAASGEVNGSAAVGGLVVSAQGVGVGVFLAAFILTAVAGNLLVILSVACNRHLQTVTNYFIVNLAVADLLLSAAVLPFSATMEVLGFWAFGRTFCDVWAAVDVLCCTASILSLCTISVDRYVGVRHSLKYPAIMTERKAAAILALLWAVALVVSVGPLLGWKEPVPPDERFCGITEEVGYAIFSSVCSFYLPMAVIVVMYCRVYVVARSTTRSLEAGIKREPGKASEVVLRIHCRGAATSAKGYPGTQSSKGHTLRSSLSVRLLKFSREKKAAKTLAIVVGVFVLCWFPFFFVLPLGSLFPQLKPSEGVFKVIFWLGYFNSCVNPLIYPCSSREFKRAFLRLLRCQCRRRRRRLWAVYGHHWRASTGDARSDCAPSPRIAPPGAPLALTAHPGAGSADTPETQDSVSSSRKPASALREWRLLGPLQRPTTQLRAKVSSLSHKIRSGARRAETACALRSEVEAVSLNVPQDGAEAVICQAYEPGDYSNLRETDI

Canis familiaris [10] = assay: Uroselectivity was determined by measuring effective dose required for 20 mmHg increase of mean arterial pressure (MAP) in vivo in dog; assay type: functional, Canis lupus familiaris, Artery; method in brief: as §1
[11] = biological target: T5, Alpha-2A adrenergic receptor (Homo sapiens, UniProt P08913); assay: In vitro binding affinity towards alpha-2A adrenergic receptor of human clone in radioligand binding assay
T5 sequence (P08913 whole entry): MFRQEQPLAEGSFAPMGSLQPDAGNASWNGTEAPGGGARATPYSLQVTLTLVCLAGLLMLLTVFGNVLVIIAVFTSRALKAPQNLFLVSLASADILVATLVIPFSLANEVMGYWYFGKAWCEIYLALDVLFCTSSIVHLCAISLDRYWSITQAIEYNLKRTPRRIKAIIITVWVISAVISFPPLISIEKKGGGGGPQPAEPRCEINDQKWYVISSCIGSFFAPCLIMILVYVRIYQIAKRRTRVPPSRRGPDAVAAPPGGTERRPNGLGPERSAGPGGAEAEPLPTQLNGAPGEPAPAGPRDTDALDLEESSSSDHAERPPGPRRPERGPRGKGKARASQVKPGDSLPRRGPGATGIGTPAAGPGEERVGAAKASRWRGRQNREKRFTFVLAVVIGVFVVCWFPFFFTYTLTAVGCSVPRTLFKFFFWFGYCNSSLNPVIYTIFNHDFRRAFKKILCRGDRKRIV

[12] = biological target: T6, Alpha-2A adrenergic receptor (Rattus norvegicus) (UniProt P22909); assay: Efficacy relative to clonidine to constrict tissue containing the alpha-2A adrenergic receptor in rat prostatic vas deferens
T6 sequence (whole entry): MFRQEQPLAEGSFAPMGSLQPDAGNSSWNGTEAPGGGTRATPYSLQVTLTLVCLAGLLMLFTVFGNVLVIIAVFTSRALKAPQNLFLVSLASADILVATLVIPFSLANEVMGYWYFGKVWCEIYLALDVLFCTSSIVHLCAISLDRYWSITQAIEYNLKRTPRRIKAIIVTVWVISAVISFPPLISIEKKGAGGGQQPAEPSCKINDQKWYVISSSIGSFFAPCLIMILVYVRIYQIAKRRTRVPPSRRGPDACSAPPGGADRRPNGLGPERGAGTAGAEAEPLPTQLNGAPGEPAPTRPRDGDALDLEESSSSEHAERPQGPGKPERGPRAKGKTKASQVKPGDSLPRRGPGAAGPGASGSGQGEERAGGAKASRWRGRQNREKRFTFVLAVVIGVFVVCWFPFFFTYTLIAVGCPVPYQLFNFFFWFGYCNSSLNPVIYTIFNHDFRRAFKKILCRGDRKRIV

[13] = biological target: T7, Alpha-2B adrenergic receptor (Rattus norvegicus, UniProt P19328); assay: In vitro binding affinity towards alpha-2B adrenergic receptor of rat neonatal lung in radioligand binding assay
T7 sequence (P19328 whole entry): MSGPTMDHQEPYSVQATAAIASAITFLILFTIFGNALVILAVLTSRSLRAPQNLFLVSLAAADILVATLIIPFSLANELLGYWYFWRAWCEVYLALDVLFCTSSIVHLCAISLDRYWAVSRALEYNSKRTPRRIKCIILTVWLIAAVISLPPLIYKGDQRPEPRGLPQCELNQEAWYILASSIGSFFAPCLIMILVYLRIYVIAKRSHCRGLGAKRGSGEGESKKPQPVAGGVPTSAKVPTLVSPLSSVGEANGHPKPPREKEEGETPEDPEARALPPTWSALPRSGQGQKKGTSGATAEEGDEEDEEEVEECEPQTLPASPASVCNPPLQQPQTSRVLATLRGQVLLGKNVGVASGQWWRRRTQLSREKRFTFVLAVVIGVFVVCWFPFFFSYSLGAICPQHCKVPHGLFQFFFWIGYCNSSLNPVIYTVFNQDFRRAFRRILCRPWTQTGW

[14] = biological target: T8, Alpha-1B adrenergic receptor (Rattus norvegicus) (UniProt P15823); assay: Efficacy relative to phenylephrine (PE) constriction of rat spleen containing alpha-1B adrenergic receptor; assay type: functional, tissue-based; method in brief: as §3
T8 sequence (whole entry): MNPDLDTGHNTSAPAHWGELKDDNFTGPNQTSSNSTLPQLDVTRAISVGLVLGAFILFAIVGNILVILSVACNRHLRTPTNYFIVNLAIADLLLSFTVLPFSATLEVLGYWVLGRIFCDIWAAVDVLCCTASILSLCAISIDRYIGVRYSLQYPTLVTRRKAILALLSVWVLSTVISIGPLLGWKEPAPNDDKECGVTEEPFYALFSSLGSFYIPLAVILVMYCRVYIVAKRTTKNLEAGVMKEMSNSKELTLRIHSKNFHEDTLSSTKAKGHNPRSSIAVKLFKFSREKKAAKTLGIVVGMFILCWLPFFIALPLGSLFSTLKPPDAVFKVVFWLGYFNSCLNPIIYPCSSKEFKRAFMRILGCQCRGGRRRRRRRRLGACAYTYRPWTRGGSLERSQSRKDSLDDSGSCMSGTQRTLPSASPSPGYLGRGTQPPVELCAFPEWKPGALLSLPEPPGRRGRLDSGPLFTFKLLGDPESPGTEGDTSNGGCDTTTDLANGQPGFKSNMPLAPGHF

[15] = biological target: T8, Alpha-1B adrenergic receptor (Rattus norvegicus); assay: Functional agonism of the compounds to constrict tissue containing the alpha-1B adrenergic receptor in rat spleen; assay type: tissue-based
Method in brief: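 Agonist dose–response curves were run on isolated tissue: rabbit urethra for α1A, rat spleen for α1B, and rat aorta for α1D.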

SMILES	ED delta5 (Canis familiaris [1]) [nM/kg]	Ki [2] [nM]	Ki [3] [nM]	Selectivity [4]	Ratio (Canis familiaris [5])	Selectivity [6]	Efficacy [7] [%]	pD2 [8]	Ki [9] [nM]	ED delta20 (Canis familiaris [10]) [nM/kg]	Ki [11] [nM]	Efficacy [12] [%]	Ki [13] [nM]	Efficacy [14] [%]	pD2 [15]
CS(=O)(=O)Nc1cccc2c1CCCC2C1=NCCN1 (stereo not given)	11.9	457	7410	9	1.1	20	87	6.19	4270	9.2					
CS(=O)(=O)Nc1cccc2c1CCCC2c1c[nH]cn1 (stereo not given)							83			102.3	105	62	676		
CCS(=O)(=O)Nc1cc(Cl)cc2c1CCCC2c1c[nH]cn1 (stereo not given)	19.1	45.7	> 10000	8	2.5	> 217				47.7					
CCS(=O)(=O)Nc1cccc2c1CCC2c1c[nH]cn1 (stereo not given)	4.4						87			5.6		26	186		
CS(=O)(=O)Nc1cccc2c1OCCC2c1c[nH]cn1 (stereo not given)							88			163.9				17	
CCS(=O)(=O)Nc1cccc(Cc2c[nH]cn2)c1	12		891				80		275	80	170	34	977		
CC(=O)Nc1cccc2c1CCCC2c1c[nH]cn1 (stereo not given)							70			220		100	3020	35	
COc1ccc(NS(C)(=O)=O)c2c1C(c1c[nH]cn1)CCC2 (stereo not given)			> 10000	> 6	2.6	> 6	57	4.81	> 10000	1850				26	4.74
CS(=O)(=O)Nc1c(O)ccc2c1CCCC2c1c[nH]cn1 (stereo not given)	0.18				1		104			0.16	44.7		47.9	94	
